The text below walks through data of PMC7246176 (Nature chemical biology, 2020).

Assay [1] deals with LRRK2 (Homo sapiens, UniProt Q5S007). Briefly: LRRK2 ADAPTA kinase assay. It is filed as biochemical. The note with it: Table 1.
Assay [2] concerns the target T1, DCLK1-Nluc in HCT116 cells (Homo sapiens, UniProt O15075).
T1 sequence (O15075 1-729 isoform O15075-2): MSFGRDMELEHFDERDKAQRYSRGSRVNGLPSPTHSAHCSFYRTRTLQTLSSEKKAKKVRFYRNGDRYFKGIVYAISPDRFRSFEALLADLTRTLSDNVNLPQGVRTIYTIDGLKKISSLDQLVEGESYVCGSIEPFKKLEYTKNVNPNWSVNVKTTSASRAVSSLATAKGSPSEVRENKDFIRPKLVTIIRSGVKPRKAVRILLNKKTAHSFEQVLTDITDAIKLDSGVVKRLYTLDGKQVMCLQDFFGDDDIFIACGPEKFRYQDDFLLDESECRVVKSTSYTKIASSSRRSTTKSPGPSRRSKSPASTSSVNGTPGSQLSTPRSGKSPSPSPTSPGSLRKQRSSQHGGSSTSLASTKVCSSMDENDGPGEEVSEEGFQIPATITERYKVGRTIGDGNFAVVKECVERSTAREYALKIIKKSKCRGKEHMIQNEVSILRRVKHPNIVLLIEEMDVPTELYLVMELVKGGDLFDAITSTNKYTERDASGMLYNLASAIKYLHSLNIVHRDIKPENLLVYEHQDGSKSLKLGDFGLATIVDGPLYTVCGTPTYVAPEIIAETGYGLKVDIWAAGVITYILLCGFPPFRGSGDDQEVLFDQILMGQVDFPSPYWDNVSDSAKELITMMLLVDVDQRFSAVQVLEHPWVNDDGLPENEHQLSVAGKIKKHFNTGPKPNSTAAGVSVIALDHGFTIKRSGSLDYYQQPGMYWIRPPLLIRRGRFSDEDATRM
Briefly: DCLK1 NanoBRET target engagement assay in HCT116 cells. It is filed as cell-based.

Assay [3] has as its target BRD4 (Homo sapiens, UniProt O60885). Nature of the assay: BRD4 AlphaScreen assay. It counts as binding.
In assay [4] the test system is PATU-8902 cells. Nature of the assay: Cell viability, ultra-low adherent 3D-spheroid culture, PATU-8902. It is filed as cell-based, human. The note with it: read-out: PATU-8902 cells 3D spheroid culture IC50. In outline: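 PATU-8988T and PATU-8902 cells were plated at 100 cells/well in 50 μL media, either adherent (2D) or in ultra-low attachment spheroid plates (3D), overnight. Test compound was pin-transferred and cells were incubated 120 h. Viability was read by CellTiter-Glo luminescence after 15 min at room temperature. Data were normalized to DMSO-treated wells per cell line and fitted.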

Assay [5] has as its system PANFR0172_T2. Nature of the assay: Patient-derived pancreatic organoid viability, PANFR0172_T2. It counts as cell-based, human. Conditions: read-out: PANFR0172_T2 3D organoid culture IC50. Put shortly:
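Patient-derived PDAC organoids were dissociated to single cells and plated at 1000 viable cells/well in complete organoid medium with 10% Matrigel, in ultra-low-attachment 384-well plates. After 24 h, compound was added by digital dispenser, then 7 days incubation. Read-out was CellTiter-Glo 3D luminescence after 1 h shaking at room temperature, normalized to DMSO wells for each culture.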

The subject of assay [6] is PATU-8988T cells. Nature of the assay: Cell viability, ultra-low adherent 3D-spheroid culture, PATU-8988T. Conditions: 120 h, read-out: PATU-8988T cells 3D spheroid culture IC50. It is filed as cell-based, human. In outline: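 PATU-8902 or PATU-8988T cells were plated at 100 cells/well and left overnight to adhere (2D plates) or to form spheroids (ultra-low-attachment 3D spheroid plates). Compound was pin-transferred, then 120 h incubation. Viability by CellTiter-Glo luminescence after 15 min at room temperature, normalized to DMSO-treated wells for each cell line.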

In assay [7] the target is T2, DCLK1 (Homo sapiens, UniProt O15075).
T2 sequence (O15075 1-740): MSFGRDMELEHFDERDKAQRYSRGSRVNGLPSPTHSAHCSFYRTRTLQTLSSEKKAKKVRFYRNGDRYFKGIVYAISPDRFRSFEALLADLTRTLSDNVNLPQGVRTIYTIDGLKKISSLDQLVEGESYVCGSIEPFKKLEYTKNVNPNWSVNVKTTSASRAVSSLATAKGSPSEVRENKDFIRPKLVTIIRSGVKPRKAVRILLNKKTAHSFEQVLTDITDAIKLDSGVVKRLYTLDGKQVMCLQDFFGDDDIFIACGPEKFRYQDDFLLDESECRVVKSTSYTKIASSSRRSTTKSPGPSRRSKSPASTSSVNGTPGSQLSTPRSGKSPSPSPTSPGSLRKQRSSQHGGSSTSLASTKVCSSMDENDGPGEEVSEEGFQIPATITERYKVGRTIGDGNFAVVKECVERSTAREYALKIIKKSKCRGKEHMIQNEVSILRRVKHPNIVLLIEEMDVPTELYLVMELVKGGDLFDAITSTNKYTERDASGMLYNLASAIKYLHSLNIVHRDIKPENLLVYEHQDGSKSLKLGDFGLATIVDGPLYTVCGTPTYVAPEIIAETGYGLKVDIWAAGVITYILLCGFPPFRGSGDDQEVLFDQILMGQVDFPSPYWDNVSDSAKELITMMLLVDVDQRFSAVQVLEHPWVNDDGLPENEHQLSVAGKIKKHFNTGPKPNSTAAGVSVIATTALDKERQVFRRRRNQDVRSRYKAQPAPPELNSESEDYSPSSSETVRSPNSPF
Briefly: DCLK1 KINOMEscan binding assay.

Molecules are shown by their SMILES. Read-outs that look alike come from different tables or passages of the source.

As usually defined, the IC50 is the concentration at which inhibition is half-maximal.

LRRK2, sequence (Q5S007 whole entry): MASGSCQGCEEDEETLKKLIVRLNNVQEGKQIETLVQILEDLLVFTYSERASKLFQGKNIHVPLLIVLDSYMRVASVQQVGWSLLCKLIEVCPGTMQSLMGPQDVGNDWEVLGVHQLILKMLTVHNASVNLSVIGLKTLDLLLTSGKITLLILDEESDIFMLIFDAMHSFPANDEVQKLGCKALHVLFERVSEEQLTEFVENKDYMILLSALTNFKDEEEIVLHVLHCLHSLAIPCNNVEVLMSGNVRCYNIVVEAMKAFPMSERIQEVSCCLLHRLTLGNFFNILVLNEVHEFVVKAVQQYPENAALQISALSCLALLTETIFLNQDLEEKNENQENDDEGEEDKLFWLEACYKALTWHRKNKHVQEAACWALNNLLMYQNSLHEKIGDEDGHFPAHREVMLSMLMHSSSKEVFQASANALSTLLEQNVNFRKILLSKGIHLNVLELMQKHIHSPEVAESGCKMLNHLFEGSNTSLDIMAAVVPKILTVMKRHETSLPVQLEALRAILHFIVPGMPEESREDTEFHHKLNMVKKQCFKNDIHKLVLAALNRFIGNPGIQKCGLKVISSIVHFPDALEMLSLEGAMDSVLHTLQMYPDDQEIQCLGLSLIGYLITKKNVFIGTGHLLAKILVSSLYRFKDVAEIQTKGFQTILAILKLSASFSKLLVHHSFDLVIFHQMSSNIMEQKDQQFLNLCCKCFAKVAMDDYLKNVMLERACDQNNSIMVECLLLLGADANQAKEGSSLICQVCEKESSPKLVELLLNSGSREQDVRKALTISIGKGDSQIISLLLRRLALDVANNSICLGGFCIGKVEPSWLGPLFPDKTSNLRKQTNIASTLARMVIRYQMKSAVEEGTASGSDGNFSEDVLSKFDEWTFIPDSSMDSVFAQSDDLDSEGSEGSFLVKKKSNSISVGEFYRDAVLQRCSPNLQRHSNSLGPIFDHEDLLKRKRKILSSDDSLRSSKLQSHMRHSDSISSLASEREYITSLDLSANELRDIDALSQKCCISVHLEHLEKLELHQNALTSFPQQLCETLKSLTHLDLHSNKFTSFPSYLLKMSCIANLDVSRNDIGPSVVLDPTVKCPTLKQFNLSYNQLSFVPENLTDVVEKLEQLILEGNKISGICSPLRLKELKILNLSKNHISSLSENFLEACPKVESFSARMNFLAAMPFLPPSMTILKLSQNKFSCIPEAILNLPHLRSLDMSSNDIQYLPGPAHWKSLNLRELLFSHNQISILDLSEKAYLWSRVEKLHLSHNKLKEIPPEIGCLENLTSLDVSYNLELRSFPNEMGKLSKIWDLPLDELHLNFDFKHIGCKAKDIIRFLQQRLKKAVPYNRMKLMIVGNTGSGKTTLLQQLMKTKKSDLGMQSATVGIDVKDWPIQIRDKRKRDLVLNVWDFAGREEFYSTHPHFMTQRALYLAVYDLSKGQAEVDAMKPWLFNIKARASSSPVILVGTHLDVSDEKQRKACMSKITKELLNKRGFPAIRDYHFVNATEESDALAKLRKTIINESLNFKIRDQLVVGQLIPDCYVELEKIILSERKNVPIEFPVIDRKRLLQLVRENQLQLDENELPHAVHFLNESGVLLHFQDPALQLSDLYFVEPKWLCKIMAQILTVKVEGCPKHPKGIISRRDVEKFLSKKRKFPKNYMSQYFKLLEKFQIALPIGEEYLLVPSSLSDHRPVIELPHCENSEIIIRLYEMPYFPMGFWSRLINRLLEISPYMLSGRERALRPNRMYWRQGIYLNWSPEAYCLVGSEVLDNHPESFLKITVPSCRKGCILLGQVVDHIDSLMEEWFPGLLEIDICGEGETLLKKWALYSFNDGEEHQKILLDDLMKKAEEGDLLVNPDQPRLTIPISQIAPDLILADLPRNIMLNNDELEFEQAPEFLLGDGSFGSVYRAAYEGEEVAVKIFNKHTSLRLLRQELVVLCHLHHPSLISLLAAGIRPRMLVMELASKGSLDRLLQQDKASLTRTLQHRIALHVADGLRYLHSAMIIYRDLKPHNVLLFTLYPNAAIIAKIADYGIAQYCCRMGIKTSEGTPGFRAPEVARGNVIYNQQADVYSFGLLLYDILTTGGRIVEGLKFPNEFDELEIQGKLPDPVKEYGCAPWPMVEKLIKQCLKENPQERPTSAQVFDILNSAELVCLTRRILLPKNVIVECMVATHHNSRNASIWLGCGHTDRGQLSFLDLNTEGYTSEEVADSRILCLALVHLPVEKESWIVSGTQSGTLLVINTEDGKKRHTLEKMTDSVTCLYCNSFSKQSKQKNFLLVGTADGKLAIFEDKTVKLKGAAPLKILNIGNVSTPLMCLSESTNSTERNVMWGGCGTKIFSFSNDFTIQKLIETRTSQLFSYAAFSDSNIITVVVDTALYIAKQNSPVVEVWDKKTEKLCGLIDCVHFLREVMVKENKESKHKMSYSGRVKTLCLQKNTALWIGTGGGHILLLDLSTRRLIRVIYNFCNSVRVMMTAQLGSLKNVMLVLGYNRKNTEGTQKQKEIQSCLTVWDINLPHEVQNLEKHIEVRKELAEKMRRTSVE

On to `COc1cc(N2CCN(C)CC2)ccc1Nc1ncc2c(n1)N(C)c1ccccc1C(=O)N2CC(F)(F)F` [DCLK1-IN-1], for which the IC50 in assay [1] (LRRK2 kinase assay IC50, ADAPTA) is 6970 nM; in assay [2] it was 279 nM; in assay [3], greater than 10000 nM; in assay [4] (Homo sapiens, PaTu 8902, 120 h), greater than 20000 nM; in assay [5] (Homo sapiens, 168 h) it was 877 nM; in assay [6] (Homo sapiens, PaTu 8988t) it was greater than 20000 nM. In assay [7], the IC50 turned out to be 9.5 nM.
Take `CCOc1cc(N2CCC(O)CC2)ccc1Nc1ncc2c(n1)N(C)c1ccccc1C(=O)N2C` [XMD8-92]: the concentration for half-maximal inhibition (IC50) in assay [1] (read-out: LRRK2 kinase assay IC50, ADAPTA) is 36 nM; in assay [2] (read-out: DCLK1 cellular assay IC50, nanoBRET, HCT116 cells), 1150 nM; in assay [3] (read-out: BRD4 binding assay IC50, AlphaScreen, Table 1), 1570 nM; in assay [4] (cell viability, 120 h, P.R. = partial response), greater than 20000 nM; in assay [5] (viability, 7 d, P.R. = partial response), greater than 20000 nM; in assay [6] (cell viability), 6060 nM. Moreover, the IC50 in assay [7] (read-out: DCLK1 binding assay IC50, KINOMEscan) was determined as 1400 nM.
